Experimental data published in ChEMBL document CHEMBL1136949, “Regioselective synthesis and biological evaluation of bis(indolyl)methane derivatized 1,4-disubstituted 1,2,3-bistriazoles as anti-infective agents” (2009).
The source made the active and inactive calls. No cut-off for these calls is given here.

What was measured:
Staphylococcus aureus = assay: Antibacterial activity against Staphylococcus aureus ATCC 25923 at 100 ug/mL after 24 hrs by disk diffusion method; type: functional; conditions: ATCC 25923, 24 h, read-out: DIZ
Summary of the method: (§1)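 Paper-disc diffusion on Mueller Hinton agar, pH 7.4 ± 0.2 at 25 °C. Whatman No. 2 discs (5 mm) were heat-sterilized at 160 °C for 30 min, loaded with DMSO test solution at 100 µg/10 µL and dried, then laid on the agar. Plates were held 1 h in the refrigerator for diffusion, then incubated 24 h at 37 °C. Inhibition zone diameter was read in mm. DMSO served as solvent control; ciprofloxacin disc as reference.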

Candida albicans = assay: Antifungal activity against Candida albicans ATCC 10231 at 100 ug/mL after 24 hrs by disk diffusion method; type: functional; conditions: ATCC 10231, 24 h, read-out: DIZ
Summary of the method: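 Disc diffusion as for the antibacterial test, on agar medium of glucose, peptone and Sabouraud dextrose agar in distilled water, pH 5.5 ± 0.2 at 25 °C. Sterilized 5 mm paper discs were loaded with DMSO test solution at 100 µg/10 µL and dried. Plates were held 1 h refrigerated, then incubated 24 h at 37 °C. Zone of inhibition was measured in mm.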

Escherichia coli = assay: Antibacterial activity against Escherichia coli ATCC 25922 at 100 ug/mL after 24 hrs by disk diffusion method; type: functional, organism-based; summary of the method: as §1

Structure (SMILES) | zone of inhibition at 100 µg/mL (Staphylococcus aureus) | zone of inhibition at 100 µg/mL (Candida albicans) | Activity (Escherichia coli)
COc1ccc(C(c2c(C)n(Cc3cn(Cc4ccc(Cl)cc4)nn3)c3ccccc23)c2c(C)n(Cc3cn(Cc4ccc(Cl)cc4)nn3)c3ccccc23)cc1 | 16 mm | 20 mm | inactive
CC(=O)N1CCN(c2ccc(OCC3COC(Cn4ccnc4)(c4ccc(Cl)cc4Cl)O3)cc2)CC1 (configuration not stated) [KETOCONAZOLE] |  | 24 mm | 
Clc1ccc(Cn2cc(Cn3cc(C(c4ccccc4)c4cn(Cc5cn(Cc6ccc(Cl)cc6)nn5)c5ccccc45)c4ccccc43)nn2)cc1 | 17 mm | 20 mm | inactive
COc1ccc(C(c2cn(Cc3cn(Cc4ccccc4)nn3)c3ccccc23)c2cn(Cc3cn(Cc4ccccc4)nn3)c3ccccc23)cc1 | 19 mm | 17 mm | inactive
O=C(O)c1cn(C2CC2)c2cc(N3CCNCC3)c(F)cc2c1=O [CIPROFLOXACIN] | 22 mm |  | 
Brc1ccc2c(c1)c(C(c1ccccc1)c1cn(Cc3cn(Cc4ccccc4)nn3)c3ccc(Br)cc13)cn2Cc1cn(Cc2ccccc2)nn1 | 16 mm | 21 mm | inactive
Cc1c(C(c2ccc(Cl)cc2)c2c(C)n(Cc3cn(Cc4ccccc4)nn3)c3ccccc23)c2ccccc2n1Cc1cn(Cc2ccccc2)nn1 | 20 mm | 18 mm | inactive
Clc1ccc(Cn2cc(Cn3cc(C(c4ccc(Cl)cc4)c4cn(Cc5cn(Cc6ccc(Cl)cc6)nn5)c5ccccc45)c4ccccc43)nn2)cc1 | 20 mm | 16 mm | inactive
Cc1c(C(c2ccc(Cl)cc2)c2c(C)n(Cc3cn(Cc4ccc(Cl)cc4)nn3)c3ccccc23)c2ccccc2n1Cc1cn(Cc2ccc(Cl)cc2)nn1 | 19 mm | 18 mm | inactive
Cc1c(C(c2ccccc2)c2c(C)n(Cc3cn(Cc4ccccc4)nn3)c3ccccc23)c2ccccc2n1Cc1cn(Cc2ccccc2)nn1 | 20 mm | 16 mm | inactive
COc1ccc(C(c2cn(Cc3cn(Cc4ccccc4)nn3)c3ccc(Br)cc23)c2cn(Cc3cn(Cc4ccccc4)nn3)c3ccc(Br)cc23)cc1 | 20 mm | 16 mm | inactive
Cc1c(C(c2ccccc2)c2c(C)n(Cc3cn(Cc4ccc(Cl)cc4)nn3)c3ccccc23)c2ccccc2n1Cc1cn(Cc2ccc(Cl)cc2)nn1 | 17 mm | 19 mm | inactive
COc1ccc(Cn2cc(Cn3cc(C(c4ccccc4)c4cn(Cc5cn(Cc6ccc(OC)cc6)nn5)c5ccccc45)c4ccccc43)nn2)cc1 | 18 mm | 16 mm | inactive
COc1ccc(C(c2cn(Cc3cn(Cc4ccc(Cl)cc4)nn3)c3ccccc23)c2cn(Cc3cn(Cc4ccc(Cl)cc4)nn3)c3ccccc23)cc1 | 16 mm | 21 mm | inactive
c1ccc(Cn2cc(Cn3cc(C(c4ccccc4)c4cn(Cc5cn(Cc6ccccc6)nn5)c5ccccc45)c4ccccc43)nn2)cc1 | 20 mm | 16 mm | inactive
Clc1ccc(Cn2cc(Cn3cc(C(c4ccccc4)c4cn(Cc5cn(Cc6ccc(Cl)cc6)nn5)c5ccc(Br)cc45)c4cc(Br)ccc43)nn2)cc1 | 16 mm | 21 mm | inactive
COc1ccc(Cn2cc(Cn3cc(C(c4ccc(OC)cc4)c4cn(Cc5cn(Cc6ccc(OC)cc6)nn5)c5ccccc45)c4ccccc43)nn2)cc1 | 18 mm | 16 mm | inactive
